Experimental data published in ChEMBL document CHEMBL4613302, “Synthesis and Antiproliferative Activity of Nitric Oxide-Donor Largazole Prodrugs” (ACS Med Chem Lett, 2020).
The source made the active and inactive calls. No cut-off for these calls is given here.

What was measured:
U2OS [1] = assay: Antiproliferative activity against human U2OS cells assessed as reduction in cell viability incubated for 24 hrs by MTT assay; format: functional, cell-based
How it was run: (§1)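 Growth inhibition was read at 24, 48 and 72 h in U-2OS, Caco-2 and IMR-32 cells. EC50 values are the mean of n = 3 independent experiments ± SEM.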

U2OS [2] = assay: Antiproliferative activity against human U2OS cells assessed as reduction in cell viability incubated for 48 hrs by MTT assay; format: functional, cell-based; how it was run: as §1
U2OS [3] = assay: Antiproliferative activity against human U2OS cells assessed as reduction in cell viability incubated for 72 hrs by MTT assay; format: functional, cell-based; how it was run: as §1
Caco-2 [4] = assay: Antiproliferative activity against human Caco2 cells assessed as reduction in cell viability incubated for 24 hrs by MTT assay; format: functional, cell-based; conditions: Caco-2, 24 h; how it was run: as §1
Caco-2 [5] = assay: Antiproliferative activity against human Caco2 cells assessed as reduction in cell viability incubated for 48 hrs by MTT assay; format: functional, cell-based; conditions: Caco-2, 48 h; how it was run: as §1
Caco-2 [6] = assay: Antiproliferative activity against human Caco2 cells assessed as reduction in cell viability incubated for 72 hrs by MTT assay; format: functional, cell-based; conditions: Caco-2, 72 h; how it was run: as §1
IMR-32 [7] = assay: Antiproliferative activity against human IMR32 cells assessed as reduction in cell viability incubated for 24 hrs by MTT assay; format: functional, cell-based; conditions: IMR-32, 24 h; how it was run: as §1
IMR-32 [8] = assay: Antiproliferative activity against human IMR32 cells assessed as reduction in cell viability incubated for 48 hrs by MTT assay; format: functional, cell-based; conditions: IMR-32, 48 h; how it was run: as §1
IMR-32 [9] = assay: Antiproliferative activity against human IMR32 cells assessed as reduction in cell viability incubated for 72 hrs by MTT assay; format: functional, cell-based; conditions: IMR-32, 72 h; how it was run: as §1
[10] = Induction of NO production in PBS buffer at 0.1 mM in presence of L-cysteine measured for 1 to 24 hrs by Griess method; format: functional
How it was run: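 Griess assay for NO release: each compound at 0.1 mM in 50 mM phosphate buffer, pH 7.4, at 37 °C, with l-cysteine at 0.5 mM and at 5 mM. Nitrite yield is given as % of the initial compound concentration at 1 h, 5 h and 24 h. Values are the average of three independent experiments.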

[11] = Chemical stability of compound in HEPES assessed as compound hydrolysis at 500 ug/ml measured upto 24 hrs by HPLC-UV/MS analysis; format: physicochemical
[12] = Chemical stability of compound in DMSO assessed as compound hydrolysis at 500 ug/ml measured upto 24 hrs by HPLC-UV/MS analysis; format: physicochemical
[13] = Stability of compound in human plasma assessed as compound hydrolysis at 500 ug/ml measured upto 24 hrs by HPLC-UV/MS analysis; format: ADME, cell-free
[14] = Induction of NO production in PBS buffer at 0.1 mM measured for 1 to 24 hrs by Griess method; format: functional
How it was run: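 Compound at 0.1 mM in 50 mM phosphate buffer, pH 7.4, incubated at 37 °C without l-cysteine. Released NO was measured as nitrite by the Griess method and given as % of the initial compound concentration at 1, 5 and 24 h. Values are the average of three independent experiments.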

| SMILES | EC50 (U2OS [1]) | EC50 (U2OS [2]) | EC50 (U2OS [3]) | EC50 (Caco-2 [4]) | EC50 (Caco-2 [5]) | EC50 (Caco-2 [6]) | EC50 (IMR-32 [7]) | EC50 (IMR-32 [8]) | EC50 (IMR-32 [9]) | Activity [10] | Stability [11] | Stability [12] | Stability [13] | Activity [14] |
| --- | --- | --- | --- | --- | --- | --- | --- | --- | --- | --- | --- | --- | --- | --- |
| CCCCCCCC(=O)SCC/C=C/[C@@H]1CC(=O)NCc2nc(cs2)C2=N[C@@](C)(CS2)C(=O)N[C@@H](C(C)C)C(=O)O1 [LARGAZOLE] | 20.4 µM | 0.372 µM | 0.331 µM | > 10000 µM | 0.759 µM | 0.0145 µM | 0.0347 µM | 0.0302 µM | 0.0123 µM |  |  |  |  |  |
| CC(C)[C@@H]1NC(=O)[C@]2(C)CSC(=N2)c2csc(n2)CNC(=O)C[C@@H](/C=C/CCSC(=O)CCCCO[N+](=O)[O-])OC1=O | 1.95 µM | 0.309 µM | 0.17 µM | 11.2 µM | 0.038 µM | 0.00813 µM | 0.0151 µM | 0.0195 µM | 0.012 µM | Active | Stable | Stable | Stable | Active |
| CC(C)[C@@H]1NC(=O)[C@]2(C)CSC(=N2)c2csc(n2)CNC(=O)C[C@@H](/C=C/CCSC(=O)CCC(CO[N+](=O)[O-])O[N+](=O)[O-])OC1=O (some centres not stated) | 0.468 µM | 0.741 µM | 1 µM | 9.12 µM | 0.00562 µM | 0.00447 µM | 0.0295 µM | 0.0617 µM | 0.0501 µM | Active | Stable | Stable | Stable | Active |
